In the library only some 1.5% were active in any assay of this set; here they are far more common.
M4 PAM: potentiates acetylcholine response at human M4 receptor; activation, % at 3 µM; CHO-K1 hM4/Gqi5, Fluo-8 calcium fluorescence, ACh EC20; 0% = ACh EC20, 100% = maximal ACh; P08173; AID 624126; 0.4% of 360,000 active;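 active = activation above its plate's cutoff, the mean activation of sample wells plus 3 SD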
Target sequence (P08173 whole entry, looked up): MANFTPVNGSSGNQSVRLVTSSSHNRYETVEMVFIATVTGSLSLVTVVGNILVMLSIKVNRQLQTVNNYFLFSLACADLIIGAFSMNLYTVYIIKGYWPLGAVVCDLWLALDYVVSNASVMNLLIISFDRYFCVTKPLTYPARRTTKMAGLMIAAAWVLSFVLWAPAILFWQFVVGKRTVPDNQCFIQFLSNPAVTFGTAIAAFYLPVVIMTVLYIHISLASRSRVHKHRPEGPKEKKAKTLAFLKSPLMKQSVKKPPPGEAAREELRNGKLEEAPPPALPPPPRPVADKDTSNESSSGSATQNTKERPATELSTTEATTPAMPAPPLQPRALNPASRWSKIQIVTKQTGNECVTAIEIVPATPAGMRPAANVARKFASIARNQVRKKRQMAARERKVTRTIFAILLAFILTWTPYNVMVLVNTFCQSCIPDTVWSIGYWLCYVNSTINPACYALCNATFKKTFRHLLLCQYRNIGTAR
V1aR counter: V1a receptor agonism, counter-screen for OXTR agonists; 0.25% of 320,000 active; AID 2797; CHO-V1R cells, Fluo-8 calcium fluorescence, agonist mode; 0% DMSO, 100% 3 nM vasopressin; P37288; activation, % at 3 µM;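 active = activation above the mean activation of all tested compounds plus 3 SD, per screening run, cut at about 20% in these data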;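 note: signal is peak over basal fluorescence ratio across a 100 second FLIPR read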
M4 antag: antagonists of human muscarinic M4 receptor (CHRM4); P08173; CHO-hM4 cells, ACh EC80, Fluo-8 calcium fluorescence; inhibition, % at 3 µM; 0.73% of 360,000 active;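 active = inhibition above its plate's cutoff, the mean inhibition of sample wells plus 3 SD, cut at about 27% in these data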;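 note: 0% = acetylcholine EC80 with DMSO and 100% = DMSO without agonist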
OXTR potentiator: potentiates the human oxytocin receptor response; CHO-OTR cells, Fluo-8 calcium fluorescence, potentiator mode; 0% = oxytocin EC15, 100% = EC100; 0.061% of 320,000 active; activation, % at 3 µM; AID 2445; P30559;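 active = activation above that plate's cutoff, the mean activation of tested compounds plus 3 SD, cut at about 6.6% in these data, passing the limit was not always enough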;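 note: 100% uses oxytocin at 75 nM as the full agonist control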
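System: human OTR in CHO cells; Also added: sub-maximal oxytocin, roughly EC15; Timing: compound 6 min at room temperature before oxytocin, 100 s read; Technique: Fluo-8 intracellular calcium fluorescence, ex 470-495, em 515-575 nm; Controls: oxytocin EC15 low and EC100 high; Replication: singlicate.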
M4 ag: agonists of human muscarinic M4 receptor (CHRM4); P08173; CHO-K1 hM4/Gqi5, Fluo-8 calcium fluorescence; vehicle 0%, full acetylcholine response 100%; activation, % at 3 µM; 0.14% of 360,000 active; AID 624127;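 active = activation above the run mean over all test wells plus 3 SD, cut at about 32% in these data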;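 note: peak over basal fluorescence ratio per well then scaled between controls; 0% = DMSO wells and 100% = acetylcholine at EC100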
OXTR agonist: activates the human oxytocin receptor; 0.32% of 320,000 active; CHO-OTR cells, Fluo-8 calcium fluorescence; normalized: DMSO 0%, oxytocin 100%; P30559; activation, % at 3 µM;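 active = activation above the mean of all tested compounds plus 3 SD, cutoff set per screening run, cut at about 20% in these data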;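 note: peak over basal fluorescence ratio from a 100 s FLIPR kinetic read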
Active calls of the source: *; / = not tested or not shown.

SMILES	M4 PAM	V1aR counter	M4 antag	OXTR potentiator	M4 ag	OXTR agonist
CCC(C)NC(=O)c1ccc(CN2CCc3ccccc3C2)cc1 (stereo unspecified)	-13	1	21	-1	1	3
CCOC(=O)c1sc(NC(=O)CN2C(=O)NC3(CCCCCCC3)C2=O)c(C(=O)OCC)c1C	11	0	27*	5	0	0
OC(c1ccccc1)(c1ccc(F)cc1)C(c1ccccc1)N1CCOCC1 (stereo unspecified)	-14	-1	-4	-13	-2	-2
CSc1cccc(NC(=S)N2CCCN(Cc3ccccc3F)C2)c1	-3	3	2	-4	9	2
CCn1cc(S(=O)(=O)NC(C)c2cc(OC)ccc2OC)cn1 (stereo unspecified)	7	1	-2	-9	0	0
CCOc1ccc(NC(=O)CN2C(=O)NC(C)(c3ccc(OC(F)F)cc3)C2=O)cc1 (stereo unspecified)	-10	43*	11	-17	51*	43*
CN(CC(=O)NCc1ccccc1)CC(=O)Nc1ccc(Cl)c(C(F)(F)F)c1	3	21*	1	-10	24	23*
c1ccc2oc(SCc3cn4ccsc4n3)nc2c1	-17	2	38*	-3	0	-1
CC(C)N(Cc1ccccc1)C(=O)COC(=O)c1ccc(O)cc1	-3	3	-14	-7	7	3
Cc1ccc(S(=O)(=O)Nc2ccc(NC(=O)c3c(F)c(F)c(F)c(F)c3F)cc2)cc1	-21	27*	7	-17	30	37*
CCCCNC(=O)C(NC(=O)c1cccs1)C(=O)c1ccccc1 (stereo unspecified)	5	/	1	/	1	/
Cc1ccc(CNc2ncc(-c3ccc4c(c3)OCO4)n2C)cc1	-28	3	28*	-4	0	3
CCc1cc(-c2n[nH]c(=S)n2-c2ccccc2C)cs1	31*	-1	-16	-4	-3	-2
C#CCOCCOCCOCCNc1nc(N2CCN(C(=O)CCCCCCCCCCNC(=O)[C@H](CCCCN)n3cc(CCO)nn3)CC2)nc(N2CCN(C(=O)CCCCCCCCCCNC(=O)[C@H](CCCCN)n3cc(C[C@@H](C)CC)nn3)CC2)n1	/	25*	/	-13	/	6
COc1cccc(NC(=O)CSCC(=O)O)c1	33*	0	5	3	0	2
COc1ccc(C2c3[nH]c4ccccc4c3C[C@H]3C(=O)N(C4CCN(Cc5ccccc5)CC4)CC(=O)N23)c(OC)c1 (stereo partly specified)	-15	1	27*	-15	5	5
Cc1cc(NC(=O)CN2C(=O)NC(C)(c3ccc(OC(F)F)cc3)C2=O)no1 (stereo unspecified)	10	14	6	-24	10	14
O=C(NC1CCCC1)C(c1ccccc1)n1c(-c2cccs2)nc2ccccc21 (stereo unspecified)	10	/	6	/	0	/
Oc1ccc(N=C/C=C/c2cccc(Br)c2)cc1-c1nc2ccccc2s1	32*	1	-1	-2	0	1
O=C(C[n+]1ccccc1)N/N=C/c1cccs1	-3	1	6	-3	0	0
CC(Oc1cccc2ccccc12)C(=O)N/N=C/c1cccnc1 (stereo unspecified)	22*	3	-2	-17	6	0
O=C(NCC(=O)N(Cc1ccco1)C(C(=O)NC1CCCC1)c1cccnc1)c1ccco1 (stereo unspecified)	-1	-1	-2	-10	0	0
O=C(O)c1ccccc1C(c1ccc(O)cc1)c1ccc(O)cc1	0	1	6	-10	1	0
Cc1noc(C)c1C(=O)N1CCN(CCc2ccccc2)CC1	3	1	7	0	1	0
COC(=O)CCCCCCCCCCN1CCCCC1	-16	2	40*	-3	2	1
CCCNC(=O)C1(C)CCCN(CCC(=O)c2ccccc2)C1 (stereo unspecified)	4	/	-13	/	1	/
